Reference: ChEMBL document CHEMBL3286129, “Optimization of peptidomimetic boronates bearing a P3 bicyclic scaffold as proteasome inhibitors” (Eur J Med Chem, 2014)
Calls of active or inactive are those of the source. No cut-off for these calls is given here.

Key:
NCI-H460 = test: Growth inhibition of human NCI-H460 cells; format: functional
NCI-H522 = test: Growth inhibition of human NCI-H522 cells; format: functional
COLO 205 = test: Growth inhibition of human COLO205 cells; format: functional
HT-29 = test: Growth inhibition of human HT-29 cells; format: functional
[1] = Growth inhibition of human SF539 cells; format: functional
SNB-75 = test: Growth inhibition of human SNB75 cells; format: functional
[2] = Growth inhibition of human LOXIMVI cells; format: functional; conditions: LOX IMVI
Malme-3M = test: Growth inhibition of human MALME-3M cells; format: functional
SK-MEL-28 = test: Growth inhibition of human SK-MEL-28 cells; format: functional
SK-MEL-5 = test: Growth inhibition of human SK-MEL-5 cells; format: functional
[3] = Growth inhibition of human UACC257 cells; format: functional
IGROV-1 = test: Growth inhibition of human IGROV1 cells; format: functional
[4] = Growth inhibition of human OVCAR3 cells; format: functional; conditions: OVCAR-3
[5] = Growth inhibition of human OVCAR4 cells; format: functional
[6] = Growth inhibition of human NCI-ADR-RES cells; format: functional
786-0 = test: Growth inhibition of human 786-0 cells; format: functional
ACHN = test: Growth inhibition of human ACHN cells; format: functional
TK-10 = test: Growth inhibition of human TK10 cells; format: functional
[7] = Growth inhibition of human UO31 cells; format: functional; conditions: UO-31
MCF7 = test: Growth inhibition of human MCF7 cells; format: functional
[8] = Growth inhibition of human BT549 cells; format: functional
[9] = molecular target: T1, Proteasome Macropain subunit MB1 (Homo sapiens) (UniProt P28074); test: Inhibition of chymotrypsin-like activity of 20S proteasome in human erythrocytes using Suc-Leu-Leu-Val-Tyr-AMC as substrate at 20 uM by fluorescence assay relative to control
T1 sequence (whole entry): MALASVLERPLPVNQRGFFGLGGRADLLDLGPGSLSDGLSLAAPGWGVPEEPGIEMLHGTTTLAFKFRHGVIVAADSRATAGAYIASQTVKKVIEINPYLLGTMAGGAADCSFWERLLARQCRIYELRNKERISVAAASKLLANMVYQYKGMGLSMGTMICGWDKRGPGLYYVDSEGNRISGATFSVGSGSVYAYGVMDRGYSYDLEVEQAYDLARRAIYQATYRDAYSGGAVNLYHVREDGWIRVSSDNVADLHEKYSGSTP
Method in brief: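 Single inhibitor concentration, equivalent DMSO as negative control. AMC fluorescence read at ex 380/em 460 nm; percent inhibition of ChT-L activity.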

[10] = molecular target: T2, Proteasome Macropain subunit MB1 (Homo sapiens, UniProt P28074); test: Inhibition of chymotrypsin-like activity of 20S proteasome in human erythrocytes using Suc-Leu-Leu-Val-Tyr-AMC as substrate by fluorescence assay; conditions: read-out: Ki
T2 sequence (P28074 whole entry): T1 sequence (whole entry)

[11] = molecular target: Proteasome Macropain subunit (Homo sapiens) (UniProt P49721); test: Inhibition of trypsin-like activity of 20S proteasome in human erythrocytes using Boc-Leu-Arg-Arg-AMC as substrate by fluorescence assay; format: cell-based
Proteasome Macropain subunit (Homo sapiens), sequence (P49721 whole entry): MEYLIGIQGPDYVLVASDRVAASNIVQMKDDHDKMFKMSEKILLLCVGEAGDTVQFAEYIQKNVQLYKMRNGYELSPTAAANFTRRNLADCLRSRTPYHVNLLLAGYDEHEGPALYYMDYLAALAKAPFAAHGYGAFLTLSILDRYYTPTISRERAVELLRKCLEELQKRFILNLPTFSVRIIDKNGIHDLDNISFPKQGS
Method in brief: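 Human 20S proteasome 0.0025 mg/mL at 30 °C in 50 mM Tris pH 7.4, 50 mM NaCl, 0.5 mM EDTA, 0.03% SDS, 7.5% DMSO. Varied inhibitor concentrations; AMC release monitored continuously for 10 min, ex 380/em 460 nm. Ki derived from progress-curve IC50 fit.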

Chymotrypsinogen A = Chymotrypsinogen A (Bos taurus, UniProt P00766); test: Inhibition of bovine pancreatic alpha-chymotrypsin using Suc-Leu-Leu-Val-Tyr-AMC as substrate by fluorescence assay
Method in brief: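 Enzyme incubated at 20 °C in 50 mM Tris pH 8.0, 100 mM NaCl, 5 mM EDTA, 7.5% DMSO with varied inhibitor concentrations. Substrate hydrolysis followed for 10 min. Ki from progress curves; mean of three determinations.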

[12] = Cytotoxicity against human leukemia cells assessed as cell growth at 10 uM relative to control; format: functional; conditions: read-out: Activity
Method in brief: (§1)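 Single-concentration screen against a panel of human cancer cell lines. Each value is the mean percent growth across the cell lines of that tumour subpanel.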

[13] = Cytotoxicity against human NSCLC cells assessed as cell growth at 10 uM relative to control; format: functional; conditions: read-out: Activity; method in brief: as §1
[14] = Cytotoxicity against human prostate cancer cells assessed as cell growth at 10 uM relative to control; format: functional; conditions: Cancer cell lines, read-out: Activity; method in brief: as §1
[15] = Cytotoxicity against human breast cancer cells assessed as cell growth at 10 uM relative to control; format: functional; conditions: Cancer cell lines, read-out: Activity; method in brief: as §1
[16] = Growth inhibition of human MOLT4 cells; format: functional
SR = test: Growth inhibition of human SR cells; format: functional
HOP-62 = test: Growth inhibition of human HOP62 cells; format: functional
[17] = Growth inhibition of human HOP92 cells; format: functional
NCI-H226 = test: Growth inhibition of human NCI-H226 cells; format: functional
[18] = read-out: LC50 (the source's name)

CC(C)C[C@H](NC(=O)CCn1ccc2ccccc2c1=O)B(O)O
GI50 (NCI-H460): 13 µM
LC50 (NCI-H460): > 100 µM
TGI (NCI-H460): 56.2 µM
GI50 (NCI-H522): 2.61 µM
LC50 (NCI-H522): > 100 µM
TGI (NCI-H522): 8.09 µM
GI50 (COLO 205): 5.06 µM
TGI (COLO 205): > 100 µM
CC50 (COLO 205; [18]): > 100 µM
GI50 (HT-29): 3.68 µM
LC50 (HT-29): > 100 µM
TGI (HT-29): 48.7 µM
GI50 ([1]; SF-539): 1.61 µM
TGI ([1]; SF-539): 5.62 µM
CC50 ([1]; SF-539, read-out: LC50 (the source's name)): > 100 µM
GI50 (SNB-75): 2.94 µM
LC50 (SNB-75): 93.4 µM
TGI (SNB-75): 15.9 µM
GI50 [2]: 2.11 µM
TGI [2]: 6.78 µM
CC50 [2, 18]: > 100 µM
GI50 (Malme-3M): 2.58 µM
TGI (Malme-3M): 9.89 µM
CC50 (Malme-3M; [18]): > 100 µM
GI50 (SK-MEL-28): 3.27 µM
TGI (SK-MEL-28): > 100 µM
CC50 (SK-MEL-28; [18]): > 100 µM
GI50 (SK-MEL-5): 4.3 µM
LC50 (concentration killing 50% of cells) (SK-MEL-5): 83.7 µM
TGI (SK-MEL-5): 19 µM
GI50 ([3]; UACC-257): 3.68 µM
TGI ([3]; UACC-257): 33.8 µM
CC50 ([3]; UACC-257, read-out: LC50 (the source's name)): > 100 µM
GI50 (IGROV-1): 12.3 µM
LC50 (IGROV-1): > 100 µM
TGI (IGROV-1): > 100 µM
GI50 [4]: 1.97 µM
LC50 (concentration killing 50% of cells) [4]: 31.7 µM
TGI [4]: 5.66 µM
GI50 ([5]; OVCAR-4): 17 µM
TGI ([5]; OVCAR-4): > 100 µM
CC50 ([5]; OVCAR-4, read-out: LC50 (the source's name)): > 100 µM
GI50 [6]: 67.1 µM
LC50 [6]: > 100 µM
TGI [6]: > 100 µM
GI50 (786-0): 4.76 µM
TGI (786-0): > 100 µM
CC50 (786-0; [18]): > 100 µM
GI50 (ACHN): 1.75 µM
TGI (ACHN): > 100 µM
CC50 (ACHN; [18]): > 100 µM
GI50 (TK-10): 2.93 µM
LC50 (TK-10): > 100 µM
TGI (TK-10): 9.8 µM
GI50 [7]: 3.92 µM
LC50 [7]: > 100 µM
TGI [7]: 35.3 µM
GI50 (MCF7): 4.35 µM
TGI (MCF7): > 100 µM
CC50 (MCF7; [18]): > 100 µM
GI50 ([8]; BT-549): 2.21 µM
TGI ([8]; BT-549): 17.1 µM
CC50 ([8]; BT-549, read-out: LC50 (the source's name)): > 100 µM
inhibition [9]: > 40%
Ki [10]: 0.051 µM
inhibition [11]: inactive
Ki (Chymotrypsinogen A): Not Active
growth at 10 µM [12]: 21.1%
growth at 10 µM [13]: 60.3%
growth at 10 µM [14]: 57.8%
growth at 10 µM [15]: 38.1%
GI50 ([16]; MOLT-4): 1.28 µM
TGI ([16]; MOLT-4): 5.94 µM
CC50 ([16]; MOLT-4, read-out: LC50 (the source's name)): > 100 µM
GI50 (SR): 1.7 µM
TGI (SR): 28.9 µM
CC50 (SR; [18]): > 100 µM
GI50 (HOP-62): 4.51 µM
TGI (HOP-62): 22.1 µM
CC50 (HOP-62; [18]): 96.4 µM
GI50 ([17]; HOP-92): 10.9 µM
TGI ([17]; HOP-92): 67.1 µM
CC50 ([17]; HOP-92, read-out: LC50 (the source's name)): > 100 µM
GI50 (NCI-H226): 1.47 µM
TGI (NCI-H226): 3.24 µM
CC50 (NCI-H226; [18]): 7.15 µM
